Results reported in article PMC5110259 (Clinical cancer drugs, 2016).

Tests used:
DNS cytotoxicity assay [1] = type: cell-based; conditions: human, CEM cells vs Hs-27 cells
Summary of the method: (§1)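 Suspension cells plated at 10,000/well and exposed 20 h (footnote: 24 h) to graded concentrations in 1% v/v DMSO. Hoechst 33342/PI (1 μg/ml each) added for the final hour, then 3x3-field imaging. Dead cells were double-stained nuclei, DMSO background subtracted. CC50 by linear regression, triplicate. SCI = CC50 non-cancerous / CC50 cancer, using Hs-27 in the table and Hs-27, MCF-10A and CCD-112CoN for Jurkat.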

CEM = experiment: DNS cytotoxicity assay; type: cell-based; conditions: Homo sapiens, CCRF-CEM, 24 h, read-out: Cytotoxic concentration 50% (CC50)
Summary of the method: as §1

DNS cytotoxicity assay [2] = type: cell-based; conditions: human
Summary of the method: as §1

Jurkat = experiment: DNS cytotoxicity assay; type: cell-based; conditions: Homo sapiens, Jurkat, 24 h, read-out: Cytotoxic concentration 50% (CC50)
Summary of the method: as §1

DNS cytotoxicity assay [3] = type: cell-based; conditions: human, Nalm 6 cells vs Hs-27 cells
Summary of the method: as §1

Nalm 6 = experiment: DNS cytotoxicity assay; type: cell-based; conditions: Homo sapiens, NALM-6, 24 h, read-out: Cytotoxic concentration 50% (CC50)
Summary of the method: as §1

DNS cytotoxicity assay [4] = type: cell-based; conditions: human, Ramos cells vs Hs-27 cells
Summary of the method: as §1

Ramos = experiment: DNS cytotoxicity assay; type: cell-based; conditions: Homo sapiens, Ramos, 24 h, read-out: Cytotoxic concentration 50% (CC50)
Summary of the method: as §1

DNS cytotoxicity assay [5] = type: cell-based; conditions: human, CCD-112CoN non-cancerous colon fibroblasts
Summary of the method: (§2)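 DNS imaging assay. Adherent cells seeded at 5,000/well, incubated 20 h (table footnote says 24 h) with several compound concentrations in 1% v/v DMSO final. Hoechst 33342 and PI (1 μg/ml each, final) added 1 h before imaging 3x3 fields at 20x. Dead cells = Hoechst/PI co-localized nuclei. Values corrected by subtracting the mean % dead of six DMSO wells. CC50 by linear regression, triplicate.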

DNS cytotoxicity assay [6] = type: cell-based; conditions: human, Hs-27 non-cancerous foreskin fibroblasts
Summary of the method: as §2

DNS cytotoxicity assay [7] = type: cell-based; conditions: human, MCF-10A non-cancerous mammary epithelial cells
Summary of the method: as §2

Jurkat cells [8] = experiment: Apoptosis assay via annexin V-FITC/PI staining, Jurkat; type: cell-based, human; conditions: 24 h; for apoptosis (phosphatidylserine externalization, annexin V-FITC positive cells): 1 μM, flow cytometry
Summary of the method: (§3)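 Annexin V-FITC/PI co-staining read by flow cytometry after 24 h exposure. Excitation was at 488 nm, with FITC read on FL1 and PI on FL2. Cells that were PI-positive but annexin-negative were scored as necrotic. Controls were untreated cells, 1% v/v DMSO, 300 μM H2O2, and curcumin and EF-24 at 1 μM. Triplicates; compared with curcumin by Student's t-test.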

Nalm-6 cells = experiment: Apoptosis assay via annexin V-FITC/PI staining, Nalm-6; type: cell-based, human; conditions: 24 h; for apoptosis (phosphatidylserine externalization, annexin V-FITC positive cells): 1 μM, flow cytometry
Summary of the method: as §3

Jurkat cells [9] = experiment: Mitochondrial membrane potential assay; type: cell-based, human; conditions: 1 μM, 7 h, JC-1, flow cytometry
Summary of the method: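 Jurkat at 3x10^4 cells per mL per well (24-well) exposed 7 h to 1 μM. JC-1 then added, 30 min at 37 °C, followed by flow cytometry of ~10,000 events. 50 μM CCCP served as depolarization control, with 1% DMSO and untreated controls. Triplicates, t-test vs DMSO.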

[10] = system: caspase-3/7 in Jurkat cells; experiment: Caspase-3/7 activity assay; type: cell-based, human; conditions: 1 μM, 20 h, NucView 488, flow cytometry
Summary of the method: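 Jurkat seeded at 100 cells/μL (24-well) and treated 20 h with 1 μM. Active caspase-3/7 detected in live cells with the NucView 488 fluorogenic substrate by flow cytometry, ~10,000 events per sample. Positive controls were 2 μg/ml camptothecin and 10 μM curcumin, plus DMSO and untreated controls. Triplicates, t-test vs DMSO.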

[11] = system: leukemia and lymphoma neoplasms; experiment: DNS cytotoxicity screen at 1 μM, leukemia/lymphoma panel; type: cell-based; conditions: human leukemia/lymphoma cell lines
[12] = system: non-malignant MCF-10A and Hs-27 cell lines; experiment: DNS cytotoxicity screen at 1 μM, non-malignant cells; type: cell-based; conditions: 20 h
Summary of the method: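 Single-concentration DNS screen: 1 μM in 1% v/v DMSO for 20 h. Hoechst 33342 and PI (1 μg/ml each) added 1 h before automated imaging. Percent dead was calculated from co-stained nuclei out of total nuclei per well. Controls were 300 μM H2O2, 1% DMSO and untreated wells. Run in triplicate and shown as heat map.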

## COc1cc(/C=C/C(=O)CC(=O)/C=C/c2ccc(O)c(OC)c2)ccc1O [Curcumin, reference compound]
DNS cytotoxicity assay [1]
  selectivity ratio at 20 h: 1.4
CEM
  CC50: 10.6 ± 0.06 µM
DNS cytotoxicity assay [2]; Jurkat cells vs Hs-27 cells
  selectivity ratio at 20 h: 1.4
Jurkat
  CC50: 10.86 ± 0.04 µM
DNS cytotoxicity assay [3]
  selectivity ratio at 20 h: 1.4
Nalm 6
  CC50: 11 ± 0.2 µM
DNS cytotoxicity assay [4]
  selectivity ratio at 20 h: 1.7
Ramos
  CC50: 9.25 ± 0.37 µM
DNS cytotoxicity assay [5]
  CC50 at 24 h: 15.8 ± 0.13 µM
DNS cytotoxicity assay [6]
  CC50 at 24 h: 15.3 ± 0.38 µM
DNS cytotoxicity assay [7]
  CC50 at 24 h: 14.1 ± 0.66 µM
Jurkat cells [8]
  apoptosis (phosphatidylserine externalization, annexin V-FITC positive cells): did not induce significant PS externalization
Nalm-6 cells
  apoptosis (phosphatidylserine externalization, annexin V-FITC positive cells): did not induce significant PS externalization

## CCN(CC)CCOc1ccc(C(=O)Oc2ccc(C=C3CN(C)CC(=Cc4ccc(OC(=O)c5ccc(OCCN(CC)CC)cc5)cc4)C3=O)cc2)cc1 [Compound 1, 3,5-bis{4-[4-(2-diethylaminoethoxy)phenylcarbonyloxy]benzylidene}-1-methyl-4-piperidone]
DNS cytotoxicity assay [1]
  selectivity ratio at 20 h: 8.1
CEM
  CC50: 0.59 ± 0.03 µM
DNS cytotoxicity assay [2]
  selectivity ratio at 20 h: > 10
DNS cytotoxicity assay [2]; Jurkat cells vs CCD-112CoN cells
  selectivity ratio at 20 h: 10.9
DNS cytotoxicity assay [2]; Jurkat cells vs Hs-27 cells
  selectivity ratio at 20 h: 11.1
DNS cytotoxicity assay [2]; Jurkat cells vs MCF-10A cells
  selectivity ratio at 20 h: 36.3
Jurkat
  CC50: 0.43 ± 0.02 µM
DNS cytotoxicity assay [3]
  selectivity ratio at 20 h: 5.6
Nalm 6
  CC50: 0.86 ± 0.03 µM
DNS cytotoxicity assay [4]
  selectivity ratio at 20 h: 6.7
Ramos
  CC50: 0.71 ± 0.01 µM
DNS cytotoxicity assay [5]
  CC50 at 24 h: 4.68 ± 0.83 µM
DNS cytotoxicity assay [6]
  CC50 at 24 h: 4.78 ± 0.03 µM
DNS cytotoxicity assay [7]
  CC50 at 24 h: 15.6 ± 0.14 µM
Jurkat cells [8]
  apoptosis (phosphatidylserine externalization, annexin V-FITC positive cells): ~ 70%
Jurkat cells [8]; both compounds at 1 μM
  apoptotic activity as compared with curcumin: 10 fold
Nalm-6 cells
  apoptosis (phosphatidylserine externalization, annexin V-FITC positive cells): ~ 50%
Nalm-6 cells; both compounds at 1 μM
  apoptotic activity as compared with curcumin: 22.3 fold
Jurkat cells [9]
  mitochondrial depolarization: ~ 80%
[10]
  caspase-3/7 activation (active caspase 3/7-positive cells): > 90%
[11]
  in vitro cytotoxic concentration compared with curcumin: approximately ten times more effective than curcumin
[12]
  toxicity to non-malignant cell lines (heat map): low toxicity
